Converted amounts (≈) assume the structure as drawn.
Experiments:
Format in all cases: functional
Staphylococcus aureus [1] = experiment: Antibacterial activity against Staphylococcus aureus ATCC 25923 at 37 degC after 24 hrs by disc diffusion method
Procedure, shortened: (§1)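 Disc diffusion on nutrient agar. Plates were spread with 1–2 × […] c.f.u./ml inoculum (0.5 McFarland). Sterile 6.25 mm filter-paper discs were soaked in a known concentration of compound and placed on the agar. Plates were inverted and incubated 24 h at 37 °C. Inhibition zones (mm) were read against solvent and growth controls, with ciprofloxacin as reference.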

Escherichia coli [2] = experiment: Antibacterial activity against Escherichia coli ATCC 25922 at 37 degC after 24 hrs by disc diffusion method; procedure, shortened: as §1
Klebsiella pneumoniae [3] = experiment: Antibacterial activity against Klebsiella pneumoniae ATCC 25922 at 37 degC after 24 hrs by disc diffusion method; procedure, shortened: as §1
Pseudomonas aeruginosa [4] = experiment: Antibacterial activity against Pseudomonas aeruginosa ATCC 27853 at 37 degC after 24 hrs by disc diffusion method; procedure, shortened: as §1
Staphylococcus aureus [5] = experiment: Antibacterial activity against Staphylococcus aureus ATCC 25923 at 37 degC after 24 hrs by broth dilution method; conditions: ATCC 25923, 24 h
Procedure, shortened: (§2)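 Broth dilution MIC. Nutrient broth held two-fold serial dilutions of compound and was inoculated with about 5 × 10⁵ c.f.u. of actively dividing bacteria. Cultures ran 24 h at 37 °C, with growth checked visually and spectrophotometrically. MIC was the lowest concentration arresting growth. Ciprofloxacin was the standard.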

Escherichia coli [6] = experiment: Antibacterial activity against Escherichia coli ATCC 25922 at 37 degC after 24 hrs by broth dilution method; conditions: ATCC 25922, 24 h; procedure, shortened: as §2
Klebsiella pneumoniae [7] = experiment: Antibacterial activity against Klebsiella pneumoniae ATCC 25922 at 37 degC after 24 hrs by broth dilution method; conditions: recultured, in the assay text read “Klebsiella pneumoniae (recultured)” for “Klebsiella pneumoniae ATCC 25922”; procedure, shortened: as §2
Pseudomonas aeruginosa [8] = experiment: Antibacterial activity against Pseudomonas aeruginosa ATCC 27853 at 37 degC after 24 hrs by broth dilution method; conditions: ATCC 27853, 24 h; procedure, shortened: as §2
Staphylococcus aureus [9] = experiment: Antibacterial activity against Staphylococcus aureus ATCC 25923 at 35 degC after 18 to 24 hrs
Procedure, shortened: (§3)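 Bactericidal endpoint (MBC) taken from the broth-dilution MIC tubes. 0.1 ml from each tube was spread on agar plates and c.f.u. counted after 18–24 h. MBC was the lowest concentration completely killing the bacteria.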

Escherichia coli [10] = experiment: Antibacterial activity against Escherichia coli ATCC 25922 at 35 degC after 18 to 24 hrs; procedure, shortened: as §3
Klebsiella pneumoniae [11] = experiment: Antibacterial activity against Klebsiella pneumoniae ATCC 25922 at 35 degC after 18 to 24 hrs; conditions: recultured, in the assay text read “Klebsiella pneumoniae (recultured)” for “Klebsiella pneumoniae ATCC 25922”; procedure, shortened: as §3
Pseudomonas aeruginosa [12] = experiment: Antibacterial activity against Pseudomonas aeruginosa ATCC 27853 at 35 degC after 18 to 24 hrs; procedure, shortened: as §3
Candida albicans [13] = experiment: Antifungal activity against Candida albicans at 37 degC after 3 to 4 days by agar dilution method
Procedure, shortened: (§4)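 Agar well diffusion for fungi, compounds in DMSO. Sabouraud agar was adjusted to pH 5.7 and lawned with a saline spore suspension (a loopful in 3 ml). Plates were dried 1 h at 37 °C, then wells were punched. Incubation was 3–4 days at 37 °C, with controls in triplicate. Inhibition zones were measured against controls, with griseofulvin as standard.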

Aspergillus fumigatus [14] = experiment: Antifungal activity against Aspergillus fumigatus at 37 degC after 3 to 4 days by agar […] method; procedure, shortened: as §4
Talaromyces marneffei [15] = experiment: Antifungal activity against Penicillium marneffei at 37 degC after 3 to 4 days by agar […] method; procedure, shortened: as §4
[16] = tested on: Trichophyton mentagrophytes; experiment: Antifungal activity against Trichophyton mentagrophytes at 37 degC after 3 to 4 days by agar dilution method; conditions: in the assay text read “agar diffusion method” for “agar dilution method”; procedure, shortened: as §4
Candida albicans [17] = experiment: Antifungal activity against Candida albicans at 35 degC after 48 hrs by broth dilution method
Procedure, shortened: (§5)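 Fungal MIC by broth dilution. Two-fold serial dilutions of compound in nutrient broth were inoculated with about 1.6 × 10⁴–6 × 10⁴ c.f.u./ml. Incubation was 48 h at 35 °C. MIC was the lowest concentration arresting fungal growth.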

Aspergillus fumigatus [18] = experiment: Antifungal activity against Aspergillus fumigatus at 35 degC after 48 hrs by broth dilution method; procedure, shortened: as §5
Talaromyces marneffei [19] = experiment: Antifungal activity against Penicillium marneffei at 35 degC after 48 hrs by broth dilution method; procedure, shortened: as §5
[20] = tested on: Trichophyton mentagrophytes; experiment: Antifungal activity against Trichophyton mentagrophytes at 35 degC after 48 hrs by broth dilution method; procedure, shortened: as §5
Candida albicans [21] = experiment: Antifungal activity against Candida albicans at 35 degC after 48 hrs
Procedure, shortened: (§6)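 Fungicidal endpoint (MFC). 0.1 ml from each broth-dilution tube was spread on agar plates and c.f.u. counted after 48 h at 35 °C. MFC was the lowest concentration killing 99.9% of the inoculum.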

Aspergillus fumigatus [22] = experiment: Antifungal activity against Aspergillus fumigatus at 35 degC after 48 hrs; procedure, shortened: as §6
Talaromyces marneffei [23] = experiment: Antifungal activity against Penicillium marneffei at 35 degC after 48 hrs; procedure, shortened: as §6
[24] = tested on: Trichophyton mentagrophytes; experiment: Antifungal activity against Trichophyton mentagrophytes at 35 degC after 48 hrs; procedure, shortened: as §6

| Structure (SMILES) | MIC (Staphylococcus aureus [5]) [µg/mL] | MIC (Escherichia coli [6]) [µg/mL] | MIC (Klebsiella pneumoniae [7]) [µg/mL] | MIC (Pseudomonas aeruginosa [8]) [µg/mL] | MIC (Candida albicans [17]) [µg/mL] | MIC (Aspergillus fumigatus [18]) [µg/mL] | MIC (Talaromyces marneffei [19]) [µg/mL] | MIC [20] [µg/mL] | inhibition zone (IZ) (Staphylococcus aureus [1]) [mm] | inhibition zone (IZ) (Escherichia coli [2]) [mm] | inhibition zone (IZ) (Pseudomonas aeruginosa [4]) [mm] | MBC (Staphylococcus aureus [9]) [µg/mL] | MBC (Escherichia coli [10]) [µg/mL] | MBC (Klebsiella pneumoniae [11]) [µg/mL] | MBC (Pseudomonas aeruginosa [12]) [µg/mL] | inhibition zone (IZ) [16] [mm] | MFC (Candida albicans [21]) [µg/mL] | MFC (Aspergillus fumigatus [22]) [µg/mL] | MFC (Talaromyces marneffei [23]) [µg/mL] | MFC [24] [µg/mL] | further results |
| --- | --- | --- | --- | --- | --- | --- | --- | --- | --- | --- | --- | --- | --- | --- | --- | --- | --- | --- | --- | --- | --- |
| Cc1ccc(OCc2nnc(-c3cc(F)c(Cl)cc3Cl)o2)cc1 | 6.25 (≈ 17.7 µM) | 6.25 (≈ 17.7 µM) | 12.5 (≈ 35.4 µM) | 6.25 (≈ 17.7 µM) | 6.25 (≈ 17.7 µM) | 6.25 (≈ 17.7 µM) | 6.25 (≈ 17.7 µM) | 6.25 (≈ 17.7 µM) | 22 | 25 | 32 | 12.5 (≈ 35.4 µM) | 6.25 (≈ 17.7 µM) | 25 (≈ 70.8 µM) | 12.5 (≈ 35.4 µM) | 24 | 6.25 (≈ 17.7 µM) | 12.5 (≈ 35.4 µM) | 12.5 (≈ 35.4 µM) | 6.25 (≈ 17.7 µM) | inhibition zone (IZ) (Klebsiella pneumoniae [3]): 18 mm; inhibition zone (IZ) (Candida albicans [13]): 27 mm; inhibition zone (IZ) (Aspergillus fumigatus [14]): 26 mm; inhibition zone (IZ) (Talaromyces marneffei [15]): 18 mm |
| O=C(O)c1cn(C2CC2)c2cc(N3CCNCC3)c(F)cc2c1=O [CIPROFLOXACIN] | – | – | 12.5 (≈ 37.7 µM) | – | – | – | – | – | 22 | 27 | 32 | 12.5 (≈ 37.7 µM) | 12.5 (≈ 37.7 µM) | 12.5 (≈ 37.7 µM) | 12.5 (≈ 37.7 µM) | – | – | – | – | – | inhibition zone (IZ) (Klebsiella pneumoniae [3]): 19 mm |
| COC1=CC(=O)C[C@@H](C)[C@]12Oc1c(Cl)c(OC)cc(OC)c1C2=O [GRISEOFULVIN] | – | – | – | – | 6.25 (≈ 17.7 µM) | 6.25 (≈ 17.7 µM) | 6.25 (≈ 17.7 µM) | 6.25 (≈ 17.7 µM) | – | – | – | – | – | – | – | 24 | 12.5 (≈ 35.4 µM) | 12.5 (≈ 35.4 µM) | 12.5 (≈ 35.4 µM) | 12.5 (≈ 35.4 µM) | inhibition zone (IZ) (Candida albicans [13]): 30 mm; inhibition zone (IZ) (Aspergillus fumigatus [14]): 27 mm; inhibition zone (IZ) (Talaromyces marneffei [15]): 20 mm |

The next lines start with results.

| MIC (Staphylococcus aureus [5]) [µg/mL] | MIC (Escherichia coli [6]) [µg/mL] | MIC (Klebsiella pneumoniae [7]) [µg/mL] | MIC (Pseudomonas aeruginosa [8]) [µg/mL] | MIC (Candida albicans [17]) [µg/mL] | MIC (Aspergillus fumigatus [18]) [µg/mL] | MIC (Talaromyces marneffei [19]) [µg/mL] | MIC [20] [µg/mL] | Structure (SMILES) | inhibition zone (IZ) (Staphylococcus aureus [1]) [mm] | inhibition zone (IZ) (Escherichia coli [2]) [mm] | inhibition zone (IZ) (Pseudomonas aeruginosa [4]) [mm] | MBC (Staphylococcus aureus [9]) [µg/mL] | MBC (Escherichia coli [10]) [µg/mL] | MBC (Klebsiella pneumoniae [11]) [µg/mL] | MBC (Pseudomonas aeruginosa [12]) [µg/mL] | inhibition zone (IZ) [16] [mm] | MFC (Candida albicans [21]) [µg/mL] | MFC (Aspergillus fumigatus [22]) [µg/mL] | MFC (Talaromyces marneffei [23]) [µg/mL] | MFC [24] [µg/mL] | further results |
| --- | --- | --- | --- | --- | --- | --- | --- | --- | --- | --- | --- | --- | --- | --- | --- | --- | --- | --- | --- | --- | --- |
| 12.5 (≈ 26 µM) | 12.5 (≈ 26 µM) | > 100 | > 100 | 6.25 (≈ 13 µM) | > 100 | > 100 | 6.25 (≈ 13 µM) | Cc1ccccc1OCc1nnc(-c2cc(-c3cc(F)c(Cl)cc3Cl)nc3ccccc23)o1 | 12 | 12 | – | 25 (≈ 52 µM) | 25 (≈ 52 µM) | > 100 | > 100 | 18 | 25 (≈ 52 µM) | > 100 | > 100 | 12.5 (≈ 26 µM) | Activity (Klebsiella pneumoniae [3]): >100 µg/mL; Activity (Pseudomonas aeruginosa [4]): >100 µg/mL; inhibition zone (IZ) (Candida albicans [13]): 25 mm; Activity (Aspergillus fumigatus [14]): >100 µg/mL; Activity (Talaromyces marneffei [15]): >100 µg/mL |
| 6.25 (≈ 11.7 µM) | 6.25 (≈ 11.7 µM) | 12.5 (≈ 23.4 µM) | 6.25 (≈ 11.7 µM) | 6.25 (≈ 11.7 µM) | 6.25 (≈ 11.7 µM) | 6.25 (≈ 11.7 µM) | 6.25 (≈ 11.7 µM) | Fc1cc(-c2cc(-c3nnc(COc4ccc(Cl)cc4Cl)o3)c3ccccc3n2)c(Cl)cc1Cl | 20 | 26 | 30 | 6.25 (≈ 11.7 µM) | 12.5 (≈ 23.4 µM) | 12.5 (≈ 23.4 µM) | 12.5 (≈ 23.4 µM) | 21 | 6.25 (≈ 11.7 µM) | 12.5 (≈ 23.4 µM) | 6.25 (≈ 11.7 µM) | 25 (≈ 46.7 µM) | inhibition zone (IZ) (Klebsiella pneumoniae [3]): 17 mm; inhibition zone (IZ) (Candida albicans [13]): 29 mm; inhibition zone (IZ) (Aspergillus fumigatus [14]): 27 mm; inhibition zone (IZ) (Talaromyces marneffei [15]): 19 mm |
| 6.25 (≈ 12.1 µM) | > 100 | > 100 | 12.5 (≈ 24.3 µM) | > 100 | 12.5 (≈ 24.3 µM) | > 100 | 6.25 (≈ 12.1 µM) | Cc1cc(Cl)ccc1OCc1nnc(-c2cc(-c3cc(F)c(Cl)cc3Cl)nc3ccccc23)o1 | 17 | – | 12 | 25 (≈ 48.6 µM) | > 100 | > 100 | 50 (≈ 97.1 µM) | 19 | > 100 | 50 (≈ 97.1 µM) | > 100 | 12.5 (≈ 24.3 µM) | Activity (Escherichia coli [2]): >100 µg/mL; Activity (Klebsiella pneumoniae [3]): >100 µg/mL; Activity (Candida albicans [13]; in the assay text read “agar diffusion method” for “agar dilution method”): >100 µg/mL; inhibition zone (IZ) (Aspergillus fumigatus [14]): 12 mm; Activity (Talaromyces marneffei [15]): >100 µg/mL |

— ChEMBL document CHEMBL1149771, “Antimicrobial studies of 2,4-dichloro-5-fluorophenyl containing oxadiazoles” (2008)
